High-throughput results deposited in PubChem BioAssay by Johns Hopkins Ion Channel Center.
RGS4 pot: RGS4 potentiators or activators, primary screen, cell-based, HEK293 M3R inducible RGS4, calcium flux. carbachol calcium flux Fluo4; stronger effect = lower value. B-score at 10 µM. 310,000 compounds, 0.92% hits. AID 463111, 2010;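 active = B-score of the integrated calcium signal more than 4 SD below the library mean, with starting fluorescence not abnormally high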;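 also: negative B-score means reduced calcium response which marks RGS4 activation or potentiation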
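Detection: kinetic calcium fluorescence imaging with Fluo4-AM dye, 2 µM / Material: HEK293 cells with stable M3R and inducible RGS4 / Schedule: recording 10 s baseline at 1 Hz, 100 s post-agonist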
RGS4 inh: RGS4 inhibitors, primary screen, cell-based, HEK293 M3R inducible RGS4, calcium flux; Fluo-4 calcium flux; stronger effect = higher value; triggered by carbachol at its EC20; B-score at 10 µM; AID 463165, 2010; Regulator of G-protein signaling 4 (Homo sapiens), P49798; 310,000 compounds, 0.45% hits;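 active = B-score, a plate-corrected calcium signal, over three deviations above library mean, with baseline fluorescence within five deviations of library mean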;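 also: RGS4 expression induced by doxycycline in cells with stable M3 receptor; B-score is computed from the integrated fluorescence ratio over baseline after carbachol; higher B-score means a larger calcium signal and so more RGS4 inhibition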
Target sequence (P49798 whole entry, looked up): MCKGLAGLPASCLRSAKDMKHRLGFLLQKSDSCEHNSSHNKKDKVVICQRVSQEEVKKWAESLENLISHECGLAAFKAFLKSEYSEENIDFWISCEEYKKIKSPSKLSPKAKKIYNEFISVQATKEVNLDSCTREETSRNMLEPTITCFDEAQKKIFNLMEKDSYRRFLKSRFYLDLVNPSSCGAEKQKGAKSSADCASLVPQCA
MrgX1 ag: agonists of human MrgX1 receptor, primary screen, HEK293 cells, Fluo-4 calcium flux; Mas-related G-protein coupled receptor member X1 (Homo sapiens), Q96LB2; B-score at 10 µM; Fluo-4 calcium fluorescence, agonist mode; stronger effect = higher value; 310,000 compounds, 0.44% hits;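 active = calcium response B-score plate-corrected fluorescence ratio at least 3 library SD, with starting fluorescence B-score inside 5 SD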
Target sequence (Q96LB2 whole entry, looked up): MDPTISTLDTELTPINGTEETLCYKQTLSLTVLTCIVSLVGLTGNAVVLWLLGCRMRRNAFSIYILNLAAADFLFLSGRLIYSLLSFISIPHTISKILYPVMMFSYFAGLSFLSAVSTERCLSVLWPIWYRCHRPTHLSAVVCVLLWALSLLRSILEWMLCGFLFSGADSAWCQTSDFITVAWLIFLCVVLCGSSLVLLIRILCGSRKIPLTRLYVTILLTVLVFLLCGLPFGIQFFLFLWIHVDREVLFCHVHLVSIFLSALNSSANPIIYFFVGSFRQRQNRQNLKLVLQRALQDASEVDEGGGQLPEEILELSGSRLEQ
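Test system: HEK293 cells stably expressing human MrgX1 receptor; Input: fifteen thousand cells per well; Dosing: compound delivered in addition one of three; Schedule: overnight seeding, then 1 h dark dye loading; Technique: Fluo-4 NW calcium fluorescence; Measure: B-scored fluorescence response ratio; Controls: positive and negative controls per plate.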
MrgX1 allo act: positive allosteric modulators of MrgX1, primary screen, HEK293 cells, Fluo-4 calcium flux | AID 588675, 2011 | Mas-related G-protein coupled receptor member X1 (Homo sapiens), Q96LB2 | FDSS; stronger effect = higher value | B-score at 10 µM | 310,000 compounds, 0.63% hits;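 active = plate-corrected calcium response at least 3 library SD above typical, normal starting fluorescence, not activating the receptor alone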;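 also: compound read alongside a low EC10 to EC30 dose of BAM8-22 agonist; peak minus trough fluorescence over baseline measured at the second addition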
MrgX1 antag: antagonists of human MrgX1 receptor, primary screen, HEK293 cells, Fluo-4 calcium flux; B-score at 10 µM; 310,000 compounds, 1.3% hits; BAM8-22 antagonism; stronger effect = lower value; AID 588676, 2011; Mas-related G-protein coupled receptor member X1 (Homo sapiens), Q96LB2;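 active = calcium-response B-score plate-corrected more than 3 library SD below zero, starting fluorescence within 5 deviations, no agonist response on first addition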;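 also: peak minus trough fluorescence over baseline after final BAM8-22 challenge near maximal dose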
The depositor's hits bear a star; i = inactive; . = no result shown. Sampled rows, rich in hits. Any-hit rate of the full collection: about 3.5%.

SMILES	RGS4 pot	RGS4 inh	MrgX1 ag	MrgX1 allo act	MrgX1 antag
CN1CCC(=C(c2ccccc2)c2ccc(Br)cc2)CC1	-7.7*	i	i	i	i
CCOc1ccccc1N1CCN(C(=O)c2cc(-c3cc(OC)ccc3OC)nc3ccccc23)CC1	-7.4*	i	i	i	i
O=C(N/N=C/c1c(O)ccc2ccccc12)c1ccc(CO)nc1	i	i	i	i	i
CCCCC1=CC2=CC(=O)C(C)(OC(=O)CC)C(=O)C2=CN1CCc1ccccn1 (stereo unspecified)	i	i	i	i	i
O=C1c2ccccc2NC(c2cccc(Cl)c2)N1N=C1CCCCCC1 (stereo unspecified)	i	i	i	8.6*	i
Cc1c(Cl)c([N+](=O)[O-])nn1CCCC(=O)Nc1c(Cl)cccc1Cl	i	i	i	i	i
CC(C)(C)OC(=O)Nc1ncnc2c1ncn2C1OC(CO)C2OC(C)(C)OC21 (stereo unspecified)	i	i	i	i	i
COc1cc(CNC(C)c2ccccc2)cc(Br)c1OCc1ccc(F)cc1 (stereo unspecified)	-8.5*	i	i	i	i
Cc1ccc(-n2cccc2/C=C2/C(=N)N3C(=NC2=O)SN=C3S(C)(=O)=O)cc1Cl	.	.	i	i	i
CN1C(=O)NC(c2ccccc2)C2=C1CN(c1ccc3ccccc3c1)C2=O (stereo unspecified)	i	i	i	i	i
O=C(CC1C(=O)NCCN1Cc1cccc(C(F)(F)F)c1)NC1CCOCC1 (stereo unspecified)	i	i	i	i	i
Cn1cccc1C(=O)/C(C#N)=C/c1ccc(F)cc1	i	i	35*	i	i
COc1ccc(Br)cc1C(C[N+](=O)[O-])c1c(N)n(C)c(=O)n(C)c1=O (stereo unspecified)	i	i	i	i	i
C=CCNC(=S)NNC(=O)c1ccc([N+](=O)[O-])cc1	i	i	i	i	-7.9*
C/C(=N/Oc1nc(C)cc(C)n1)c1ccc(F)cc1	i	i	i	i	i
OC(COc1ccccc1Cl)CN1CCN(CC(O)COc2ccccc2Cl)CC1 (stereo unspecified)	-7.7*	i	i	i	i
Cc1cccc(Cn2cc(/C=C/[N+](=O)[O-])c3ccccc32)c1	i	i	i	i	i
O=C(NCc1cccnc1)C(=O)C1C(=O)Nc2ccccc21 (stereo unspecified)	i	i	i	i	i
c1ccc(COc2ccc(OCCCCN3CCCCC3)cc2)cc1	-10*	i	i	i	i
CCCCCCCCSc1nnc(CSc2nc3nc(C)cc(C)n3n2)o1	-8.3*	i	i	i	i
COC1=C/C(=C/c2c(N)n3nc(CC(=O)N4CCCCC4)sc3nc2=O)C=CC1=O	i	i	69*	i	i
COc1ccccc1Nc1ccc2nonc2c1[N+](=O)[O-]	i	i	i	i	i
Cc1noc(NS(=O)(=O)c2ccc(NC(=O)c3ccc(N4C(=O)c5ccccc5C4=O)cc3)cc2)c1C	i	i	i	i	i
Cc1ccc(-c2nn(-c3ccccc3)cc2/C=N/n2c(-c3cccs3)n[nH]c2=S)cc1	i	i	i	i	i
COc1ccc(CC(=O)NC(C)(C)C)cc1S(=O)(=O)N1CCOCC1	i	i	i	i	i
SMILES	RGS4 pot	RGS4 inh	MrgX1 ag	MrgX1 allo act	MrgX1 antag
NS(=O)(=O)c1ccc(CCNCc2ccccc2OCc2ccc(F)cc2)cc1	i	i	i	i	-4.8*
Cc1cccn2c(=O)c(C=O)c(Cl)nc12	i	i	i	i	i
COc1ccc(CNC(=O)CNS(=O)(=O)c2ccc(Cl)cc2)cc1	i	i	i	i	i
CS(=O)(=O)N(CC(=O)NCCSCc1ccco1)c1ccc(Cl)cc1	i	i	i	i	i
CCOC(=O)Nc1nc(C)c(C(=O)c2ccc(Cl)cc2)s1	i	i	i	i	i
O=C(CN1C(=O)NC2(CCCC2)C1=O)NCCC1=CCCCC1	-7.3*	i	i	i	i
Cc1ccc(OCc2cc(C(=O)NC(C)Cc3cccc(C)n3)no2)cn1 (stereo unspecified)	i	i	i	i	i
Cc1nc(SCC(=O)N2c3ccccc3Sc3ccccc32)n[nH]1	i	i	i	i	i
COc1ccccc1CNS(=O)(=O)c1cccs1	i	i	i	i	i
Cc1nc(S/C(=C/c2ccc(-c3ccc(Cl)cc3)o2)C(=O)O)n[nH]1	i	i	i	i	i
O=C(O)C(c1ccccc1)N1CCCCC1 (stereo unspecified)	i	i	i	i	-4.7*
CCCCn1c(N)c(N(CCOC)C(=O)COC(=O)COc2ccc(CC)cc2)c(=O)[nH]c1=O	i	i	i	i	i
CCN(CC)S(=O)(=O)c1cccc(C(=O)/C=C2/N(C)c3ccccc3C2(C)C)c1	-7*	i	i	i	i
O=C(Nc1cccc(NC(=O)c2ncn[nH]2)c1)c1cccc(Cl)c1	i	i	i	i	i
COc1ccc2c(c1)c(C(=O)CN1CCCCC1)c(C)n2C	i	i	i	i	i
COc1ccccc1OCCC(=O)OCC(=O)NC(C)c1ccccc1 (stereo unspecified)	i	i	i	i	-6.1*
O=S(=O)(c1ccccc1)N1CCNCC1	i	i	i	i	i
COC(=O)COn1c(SCC(=O)OC)nc2ccccc2c1=O	i	i	i	i	-4.6*
O=C(COc1ccc2c(c1)OCO2)Nc1nncs1	i	i	i	i	i
Cc1ccc(S(=O)(=O)N2[C@@H](c3ccc(F)cc3)C(C(=O)O)=CC[C@H]2c2ccc3c(c2)OCO3)cc1	.	.	i	9.5*	i
COc1ccc(-c2csc3ncnc(N4CCN(S(=O)(=O)c5ccc(C(C)=O)cc5)CC4)c23)cc1	-7*	i	i	i	i
COCCn1c(C)cc(C(=O)CSc2nc3nc(C)cc(C)n3n2)c1C	i	i	i	i	i
